Test results from ChEMBL document CHEMBL5247578, “Effective synthesis of benzimidazoles-imidazo[1,2-a]pyrazine conjugates: A comparative study of mono-and bis-benzimidazoles for antitumor activity” (Eur J Med Chem, 2019).

Legend:
MCF7 [1] = assay: Growth inhibition against human MCF7 cells incubated for 48 hrs by sulforhodamine B assay; type: functional
TK-10 = assay: Antiproliferative activity against human TK-10 cells assessed as cell growth at 0.00000001 M incubated for 48 hrs by SRB assay relative to control; type: functional; details: dose 10 nM, read-out: Activity
OVCAR-5 = assay: Antiproliferative activity against human OVCAR-5 cells assessed as cell growth at 0.000001 M incubated for 48 hrs by SRB assay relative to control; type: functional; details: read-out: Activity
SW-620 = assay: Antiproliferative activity against human SW620 cells assessed as cell growth at 0.0000001 M incubated for 48 hrs by SRB assay relative to control; type: functional; details: dose 100 nM, read-out: Activity
RPMI-8226 [2] = assay: Growth inhibition against human RPMI-8226 cells assessed as total growth inhibitory concentration incubated for 48 hrs by sulforhodamine B assay; type: functional
A498 [3] = assay: Antiproliferative activity against human A498 cells assessed as cell growth at 0.00001 M incubated for 48 hrs by SRB assay relative to control; type: functional; details: read-out: Activity
Method in brief: (§1)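 NCI-60 five-dose screen over 10^-4–10^-8 M (10-fold dilutions). Cells grown in RPMI 1640 with 5% FBS and 2 mM L-glutamine, seeded at 5,000–40,000 cells/well and preincubated 24 h. Drug from DMSO stock, 48 h at 37 °C, 5% CO2. Adherent cells TCA-fixed and stained with 0.4% SRB; A515 read. Percent growth = (Ti−Tz)/(C−Tz)×100, or (Ti−Tz)/Tz×100 when Ti<Tz.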

SNB-19 [4] = assay: Growth inhibition against human SNB-19 cells assessed as total growth inhibitory concentration incubated for 48 hrs by sulforhodamine B assay; type: functional
OVCAR-3 [5] = assay: Antiproliferative activity against human OVCAR-3 cells assessed as cell growth at 0.00000001 M incubated for 48 hrs by SRB assay relative to control; type: functional; details: dose 10 nM, read-out: Activity
OVCAR-3 [6] = assay: Antiproliferative activity against human OVCAR-3 cells assessed as cell growth at 0.00001 M incubated for 48 hrs by SRB assay relative to control; type: functional; details: read-out: Activity
BT-549 = assay: Antiproliferative activity against human BT-549 cells assessed as cell growth inhibition by measuring lethal concentration incubated for 48 hrs by sulforhodamine B assay; type: functional; details: read-out: LC50 (the source's name)
MOLT-4 = assay: Antiproliferative activity against human MOLT-4 cells assessed as cell growth at 0.000001 M incubated for 48 hrs by SRB assay relative to control; type: functional; details: read-out: Activity
A498 [7] = assay: Antiproliferative activity against human A498 cells assessed as cell growth at 0.0000001 M incubated for 48 hrs by SRB assay relative to control; type: functional; details: dose 100 nM, read-out: Activity; method in brief: as §1
OVCAR-3 [8] = assay: Growth inhibition against human OVCAR-3 cells incubated for 48 hrs by sulforhodamine B assay; type: functional
NCI-H322M = assay: Growth inhibition against human NCI-H322M cells incubated for 48 hrs by sulforhodamine B assay; type: functional
Calf thymus DNA = assay: Displacement of ethidium bromide from calf thymus DNA assessed as quenching constant upto 85 uM by fluorescence based spectroscopic analysis; type: nucleic-acid assay; details: Bos taurus
SK-OV-3 = assay: Growth inhibition against human SK-OV-3 cells incubated for 48 hrs by sulforhodamine B assay; type: functional
CAKI-1 [9] = assay: Antiproliferative activity against human CAKI-1 cells assessed as cell growth at 0.000001 M incubated for 48 hrs by SRB assay relative to control; type: functional; details: read-out: Activity; method in brief: as §1
HCC 2998 = assay: Antiproliferative activity against human HCC 2998 cells assessed as cell growth at 0.0001 M incubated for 48 hrs by SRB assay relative to control; type: functional; details: read-out: Activity
Method in brief: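 NCI-60 five-dose screen (10^-4 to 10^-8 M). Cells grown in RPMI 1640 with 5% FBS and 2 mM L-glutamine, plated at 5,000-40,000 cells/well and preincubated 24 h. Drug given from DMSO stock, then 48 h at 37 °C, 5% CO2. For adherent lines, cells fixed with cold TCA, SRB-stained and read at 515 nm. Percent growth taken against time-zero and untreated control.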

SK-MEL-5 = assay: Growth inhibition against human SK-MEL-5 cells assessed as total growth inhibitory concentration incubated for 48 hrs by sulforhodamine B assay; type: functional
M14 = assay: Antiproliferative activity against human M14 cells assessed as cell growth at 0.00001 M incubated for 48 hrs by SRB assay relative to control; type: functional; details: read-out: Activity
SNB-19 [10] = assay: Antiproliferative activity against human SNB-19 cells assessed as cell growth at 0.000001 M incubated for 48 hrs by SRB assay relative to control; type: functional; details: read-out: Activity
PC-3 = assay: Antiproliferative activity against human PC-3 cells assessed as cell growth inhibition by measuring lethal concentration incubated for 48 hrs by sulforhodamine B assay; type: functional; details: read-out: LC50 (the source's name)
NCI/ADR-RES [11] = assay: Antiproliferative activity against human NCI/ADR-RES cells assessed as cell growth at 0.0000001 M incubated for 48 hrs by SRB assay relative to control; type: functional; details: dose 100 nM, read-out: Activity
MCF7 [12] = assay: Growth inhibition against human MCF7 cells assessed as total growth inhibitory concentration incubated for 48 hrs by sulforhodamine B assay; type: functional
RPMI-8226 [13] = assay: Growth inhibition against human RPMI-8226 cells incubated for 48 hrs by sulforhodamine B assay; type: functional
NCI-H23 = assay: Antiproliferative activity against human NCI-H23 cells assessed as cell growth at 0.0000001 M incubated for 48 hrs by SRB assay relative to control; type: functional; details: dose 100 nM, read-out: Activity
HCT-15 = assay: Antiproliferative activity against human HCT-15 cells assessed as cell growth inhibition by measuring lethal concentration incubated for 48 hrs by sulforhodamine B assay; type: functional; details: read-out: LC50 (the source's name)
NCI/ADR-RES [14] = assay: Growth inhibition against human NCI/ADR-RES cells incubated for 48 hrs by sulforhodamine B assay; type: functional
RPMI-8226 [15] = assay: Antiproliferative activity against human RPMI-8226 cells assessed as cell growth at 0.000001 M incubated for 48 hrs by SRB assay relative to control; type: functional; details: read-out: Activity
CAKI-1 [16] = assay: Antiproliferative activity against human CAKI-1 cells assessed as cell growth inhibition by measuring lethal concentration incubated for 48 hrs by sulforhodamine B assay; type: functional; details: read-out: LC50 (the source's name)
ACHN = assay: Antiproliferative activity against human ACHN cells assessed as cell growth at 0.0000001 M incubated for 48 hrs by SRB assay relative to control; type: functional; details: dose 100 nM, read-out: Activity; method in brief: as §1
HEK293 = assay: Cytotoxicity against human HEK293 cells assessed as reduction in cell viability at 0.000001 M incubated for 48 hrs by MTT colorimetric assay relative to control; type: toxicity, cell-based; details: hek293, 48 h, 1 µM
SR = assay: Growth inhibition against human SR cells assessed as total growth inhibitory concentration incubated for 48 hrs by sulforhodamine B assay; type: functional
Hs-578T = assay: Growth inhibition against human Hs-578T cells assessed as total growth inhibitory concentration incubated for 48 hrs by sulforhodamine B assay; type: functional

| Compound | GI50 (MCF7 [1]) [µM] | growth at 0.01 µM (TK-10) [%] | growth at 1 µM (OVCAR-5) [%] | growth at 0.1 µM (SW-620) [%] | TGI (RPMI-8226 [2]) [µM] | growth at 10 µM (A498 [3]) [%] | TGI (SNB-19 [4]) [µM] | growth at 0.01 µM (OVCAR-3 [5]) [%] | growth at 10 µM (OVCAR-3 [6]) [%] | CC50 (BT-549) [µM] | growth at 1 µM (MOLT-4) [%] | growth at 0.1 µM (A498 [7]) [%] | GI50 (OVCAR-3 [8]) [µM] | GI50 (NCI-H322M) [µM] | Kq (Calf thymus DNA) | GI50 (SK-OV-3) [µM] | growth at 1 µM (CAKI-1 [9]) [%] | growth at 100 µM (HCC 2998) [%] | TGI (SK-MEL-5) [µM] | growth at 10 µM (M14) [%] | other results |
| --- | --- | --- | --- | --- | --- | --- | --- | --- | --- | --- | --- | --- | --- | --- | --- | --- | --- | --- | --- | --- | --- |
| COc1ccc(-c2cn3ccnc3c(-c3ccc4ncn(C5CCCCC5)c4c3)n2)cc1 | 0.64 | 88 | 75 | 99 | > 100 | 8 | > 100 | 100 | 10 | > 100 | 78 | 92 | 0.411 | > 100 | 0.82 10^12/M/s | 0.508 | 44 | 20 | 3.2 | 9 | growth at 1 µM (SNB-19 [10]): 45%; CC50 (PC-3): > 100 µM; growth at 0.1 µM (NCI/ADR-RES [11]): 94%; TGI (MCF7 [12]): > 100 µM; GI50 (RPMI-8226 [13]): 2.96 µM; growth at 0.1 µM (NCI-H23): 95%; CC50 (HCT-15): > 100 µM; GI50 (NCI/ADR-RES [14]): 0.618 µM; growth at 1 µM (RPMI-8226 [15]): 86%; CC50 (CAKI-1 [16]): > 100 µM; growth at 0.1 µM (ACHN): 100%; Activity (HEK293): 15.07%; TGI (SR): > 100 µM; TGI (Hs-578T): 49.3 µM |
| c1ccc(Cn2cnc3ccc(-c4nc(-c5ccc6c(c5)ncn6C5CCCCC5)cn5ccnc45)cc32)cc1 | 2.72 | 84 | 89 | 105 | 4.5 | -79 | > 100 | 101 | -29 | 5.96 | 64 | 101 | 2.27 | 3.05 | 0.74 10^12/M/s | 2.53 | 71 | -89 | 2.96 | -25 | growth at 1 µM (SNB-19 [10]): 93%; CC50 (PC-3): > 100 µM; growth at 0.1 µM (NCI/ADR-RES [11]): 97%; TGI (MCF7 [12]): > 100 µM; GI50 (RPMI-8226 [13]): 1.15 µM; growth at 0.1 µM (NCI-H23): 93%; CC50 (HCT-15): > 100 µM; GI50 (NCI/ADR-RES [14]): 1.98 µM; growth at 1 µM (RPMI-8226 [15]): 55%; CC50 (CAKI-1 [16]): > 100 µM; growth at 0.1 µM (ACHN): 97%; Activity (HEK293): 14.11%; TGI (SR): > 100 µM; TGI (Hs-578T): > 100 µM |
